Laboratory results reported in ChEMBL document CHEMBL1144203, “Synthesis and antiviral evaluation of acyclic azanucleosides developed from sulfanilamide as a lead structure” (Bioorg Med Chem, 2008).
Calls of active or inactive are those of the source. The rule behind the calls is not given here.

Legend:
MDCK = assay: Cytotoxicity against MDCK cells assessed as decrease in cell viability upto 100 uM by MTS assay; format: cell-based, Canis lupus familiaris; settings: dog
[1] = tested on: Mammalian orthoreovirus 1; assay: Antiviral activity against Reovirus1 infected in Vero cells assessed as inhibition of virus-induced cytopathic effect at 100 uM by MTS assay; format: functional, organism-based
Outline: (§1)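 Vero cell monolayers were infected with the virus in cell-based CPE assays. EC50 is the concentration giving 50% inhibition of virus-induced cytopathic effect, scored visually or by MTS formazan colorimetric cell-viability read-out. The highest concentration tested was 100 μM for most compounds and lower for a few.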

Felid alphaherpesvirus 1 = assay: Antiviral activity against feline herpes virus infected in CRFK cells assessed as inhibition of virus-induced cytopathic effect at 100 uM by MTS assay; format: functional, organism-based
Coxsackievirus B4 [2] = assay: Antiviral activity against Coxsackievirus B4 infected in Vero cells assessed as inhibition of virus-induced cytopathic effect at 100 uM by MTS assay; format: functional, organism-based; outline: as §1
Coxsackievirus B4 [3] = assay: Antiviral activity against Coxsackievirus B4 infected in HeLa cells assessed as inhibition of virus-induced cytopathic effect at 100 uM by MTS assay; format: functional, organism-based
Outline: (§2)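 HeLa cells were infected with the virus, and compounds were tested up to 100 μM. EC50 is the concentration that halves virus-induced cytopathic effect, read by visual CPE scoring or by MTS formazan colorimetric viability measurement.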

[4] = Cytotoxicity against african green monkey Vero cells assessed as alteration in cell morphology by MTS assay; format: cell-based; settings: chlorocebus sabaeus
Outline: (§3)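 Uninfected host cells were exposed to compound and examined under the microscope. MCC was the minimal compound concentration causing a microscopically detectable change in normal cell morphology.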

Human alphaherpesvirus 2 = assay: Antiviral activity against HSV2 virus infected in HEL cells assessed as inhibition of virus-induced cytopathic effect at 100 uM by MTS assay; format: functional, organism-based
Feline coronavirus = assay: Antiviral activity against feline coronavirus infected in CRFK cells assessed as inhibition of virus-induced cytopathic effect at 100 uM by MTS assay; format: functional, organism-based
HeLa [5] = assay: Cytotoxicity against human HeLa cells assessed as decrease in cell viability upto 100 uM by MTS assay; format: functional, cell-based
Outline: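 Uninfected HeLa host cells were tested up to 100 μM. CC50 is the concentration causing a 50% drop in cell viability by colorimetric formazan-based MTS assay. Alternatively, MCC is the minimal concentration giving microscopically detectable alteration of normal cell morphology.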

Human alphaherpesvirus 1 = assay: Antiviral activity against HSV1 virus infected in HEL cells assessed as inhibition of virus-induced cytopathic effect at 100 uM by MTS assay; format: functional, organism-based
[6] = tested on: Respiratory syncytial virus; assay: Antiviral activity against respiratory syncytial virus infected in HeLa cells assessed as inhibition of virus-induced cytopathic effect at 100 uM by MTS assay; format: functional, organism-based; outline: as §2
[7] = Cytotoxicity against CRFK cells assessed as decrease in cell viability upto 100 uM by MTS assay; format: cell-based, Felis catus; settings: cat
Punta Toro virus [8] = assay: Antiviral activity against Punta Toro virus infected in Vero cells assessed as inhibition of virus-induced cytopathic effect at 100 uM by MTS assay; format: functional, organism-based; outline: as §1
HEL = assay: Cytotoxicity against HEL cells assessed as decrease in cell viability upto 100 uM by MTS assay; format: cell-based; settings: human
Human respirovirus 3 = assay: Antiviral activity against Parainfluenza 3 virus infected in Vero cells assessed as inhibition of virus-induced cytopathic effect at 100 uM by MTS assay; format: functional, organism-based; outline: as §1
Sindbis virus = assay: Antiviral activity against Sindbis virus infected in Vero cells assessed as inhibition of virus-induced cytopathic effect at 100 uM by MTS assay; format: functional, organism-based; outline: as §1
[9] = Cytotoxicity against HEL cells assessed as alteration in cell morphology by MTS assay; format: cell-based; settings: human
Outline: (§4)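 Uninfected host cells (HEL or HeLa) exposed to compounds […]. The minimal cytotoxic concentration (MCC) is the lowest concentration causing a microscopically detectable change in normal cell morphology. CC50 is the concentration giving a 50% fall in cell viability by the colorimetric formazan-based MTS assay.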

[10] = Cytotoxicity against CRFK cells assessed as decrease in cell viability by MTS assay; format: cell-based, Felis catus; settings: cat
Outline: (§5)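 Uninfected host cells were exposed to compound. CC50 was taken as the concentration giving a 50% fall in cell viability, measured by a colorimetric formazan-based MTS assay.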

[11] = Cytotoxicity against MDCK cells assessed as decrease in cell viability by MTS assay; format: cell-based, Canis lupus familiaris; settings: dog; outline: as §5
HeLa [12] = assay: Cytotoxicity against human HeLa cells assessed as alteration in cell morphology by MTS assay; format: functional; outline: as §4
[13] = Cytotoxicity against MDCK cells assessed as alteration in cell morphology by MTS assay; format: cell-based, Canis lupus familiaris; settings: dog; outline: as §3
Vero = assay: Cytotoxicity against african green monkey Vero cells assessed as decrease in cell viability upto 100 uM by MTS assay; format: cell-based; settings: chlorocebus sabaeus
Coxsackievirus B4 [14] = assay: Antiviral activity against Coxsackievirus B4 infected in Vero cells assessed as inhibition of virus-induced cytopathic effect by MTS assay; format: functional, organism-based; settings: Enterovirus B
Outline: (§6)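 Vero cell monolayers infected with Coxsackie B4 virus or Punta Toro virus, with test compounds at up to 100 μM. EC50 is the concentration giving 50% inhibition of virus-induced cytopathic effect (CPE), scored visually or from cell viability by the colorimetric formazan-based MTS assay.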

Punta Toro virus [15] = assay: Antiviral activity against Punta Toro virus infected in Vero cells assessed as inhibition of virus-induced cytopathic effect by MTS assay; format: functional, organism-based; outline: as §6

Row | SMILES | Activity (MDCK) | Activity [1] | Activity (Felid alphaherpesvirus 1) | Activity (Coxsackievirus B4 [2]) | Activity (Coxsackievirus B4 [3]) | MCC [4] | Activity (Human alphaherpesvirus 2) | Activity (Feline coronavirus) | Activity (HeLa [5]) | Activity (Human alphaherpesvirus 1) | Activity [6] | Activity [7] | Activity (Punta Toro virus [8]) | Activity (HEL) | Activity (Human respirovirus 3) | Activity (Sindbis virus) | MCC [9] | further results
1 | CC(=O)Nc1ccc(S(=O)(=O)N(CCOC(=O)C(C)(C)C)Cn2ccc(=O)[nH]c2=O)cc1 | Not Active | inactive | inactive | inactive | inactive | 40 µM | inactive | inactive | inactive | inactive | inactive | Not Active | inactive | Not Active | inactive | inactive | – | –
2 | Nc1nc(O)c2ncn(COC(CO)CO)c2n1 [GANCICLOVIR] | – | – | – | – | – | – | – | – | – | – | – | – | – | – | – | – | > 100 µM | CC50 [10]: > 100 µM
3 | NC(=O)c1ncn([C@@H]2O[C@H](CO)[C@@H](O)[C@H]2O)n1 [RIBAVIRIN] | – | – | – | – | – | > 250 µM | – | – | – | – | – | – | – | – | – | – | > 250 µM | CC50 [11]: > 100 µM; MCC (HeLa [12]): > 250 µM; MCC [13]: 100 µM
4 | O=c1[nH]c(=O)n([C@H]2C[C@H](O)[C@@H](CO)O2)cc1/C=C/Br [BRIVUDINE] | – | – | – | – | – | > 250 µM | – | – | – | – | – | – | – | – | – | – | > 250 µM | MCC (HeLa [12]): > 250 µM
5 | CC(=O)Nc1ccc(S(=O)(=O)N(CCO)Cn2ccc(=O)[nH]c2=O)cc1 | Not Active | inactive | inactive | inactive | inactive | – | inactive | inactive | inactive | inactive | inactive | Not Active | inactive | Not Active | inactive | inactive | – | Activity (Vero): Not Active
6 | CC(C)(C)C(=O)OCCN(Cn1cc(F)c(=O)[nH]c1=O)S(=O)(=O)c1cccc([N+](=O)[O-])c1 | – | inactive | inactive | – | inactive | – | inactive | inactive | inactive | inactive | inactive | – | – | Not Active | inactive | inactive | – | CC50 [11]: > 100 µM; EC50 (Coxsackievirus B4 [14]): 100 µM; CC50 [10]: 95 µM; MCC [13]: ≥ 100 µM; EC50 (Punta Toro virus [15]): 100 µM
7 | Cc1cn(CN(CCOC(=O)C(C)(C)C)S(=O)(=O)c2ccccc2[N+](=O)[O-])c(=O)[nH]c1=O | Not Active | inactive | inactive | – | inactive | – | inactive | inactive | inactive | inactive | inactive | Not Active | – | Not Active | inactive | inactive | – | EC50 (Coxsackievirus B4 [14]): 100 µM; EC50 (Punta Toro virus [15]): 100 µM
8 | CC(C)(C)C(=O)OCCN(Cn1cc(F)c(=O)[nH]c1=O)S(=O)(=O)c1ccccc1[N+](=O)[O-] | – | inactive | inactive | inactive | inactive | – | inactive | inactive | inactive | inactive | inactive | – | inactive | Not Active | inactive | inactive | – | CC50 [11]: > 100 µM; CC50 [10]: 14 µM; MCC [13]: 4 µM
9 | CC(=O)Nc1ccc(S(=O)(=O)N(CCOC(=O)C(C)(C)C)Cn2cc(C)c(=O)[nH]c2=O)cc1 | Not Active | inactive | inactive | inactive | inactive | 40 µM | inactive | inactive | inactive | inactive | inactive | Not Active | inactive | Not Active | inactive | inactive | – | –
10 | Nc1ncnc2c1ncn2C[C@H](O)CO [(S)-DHPA] | – | – | – | – | – | > 250 µM | – | – | – | – | – | – | – | – | – | – | – | MCC (HeLa [12]): > 250 µM
11 | Nc1nc2c(ncn2COCCO)c(=O)[nH]1 [ACYCLOVIR] | – | – | – | – | – | – | – | – | – | – | – | – | – | – | – | – | > 250 µM | –
